Measurements from article PMC11751479 (Nature Communications, 2025).

Columns and labels:
Assay in all cases: HPLC assay, Michaelis-Menten regression
Format in all cases: biochemical, Cistanche tubulosa
[1] = tested on: CtUGT85A191; conditions: read-out: apparent KM; UDP-glucose donor; optimal conditions (supplement)
Summary of the method: (§1)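 Recombinant enzyme is expressed in E. coli and purified. Kinetic reactions follow supplementary methods. They are stopped with a double volume of methanol and centrifuged at 12,000 × g for 30 min, and the supernatant is analysed by HPLC. Kinetic constants come from nonlinear Michaelis-Menten regression.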

[2] = tested on: CtUGT85AF12; conditions: read-out: apparent KM; UDP-glucose donor; optimal conditions (supplement)
Summary of the method: as §1

[3] = tested on: CtUGT79G13; conditions: UDP-rhamnose donor; optimal conditions (supplement)
[4] = tested on: CtUGT73EV1; conditions: UDP-glucose donor; optimal conditions (supplement)

| Km [3] | Km [4] | SMILES | Km [1] | Km [2] |
| --- | --- | --- | --- | --- |
|  |  | OCCc1ccc(O)cc1 [compound 9, tyrosol] | 138 ± 22.7 µM | 9.92 ± 2.2 µM |
|  |  | OCCc1ccc(O)c(O)c1 [compound 10, hydroxytyrosol] | 288 ± 36.8 µM | 75.7 ± 12 µM |
| 77.8 ± 6.1 µM |  | O=C(/C=C/c1ccc(O)c(O)c1)O[C@H]1[C@H](O)[C@@H](O)[C@H](OCCc2ccc(O)c(O)c2)O[C@@H]1CO [compound 18, calA] |  |  |
|  | 135 ± 24.1 µM | C[C@@H]1O[C@@H](O[C@@H]2[C@@H](O)[C@H](OCCc3ccc(O)c(O)c3)O[C@H](CO)[C@H]2OC(=O)/C=C/c2ccc(O)c(O)c2)[C@H](O)[C@H](O)[C@H]1O [compound 20, acteoside] |  |  |
